The target of series [1] is T1, 11-beta-hydroxysteroid dehydrogenase 1 (Homo sapiens, UniProt P28845). The series is described as follows: Inhibition of human 11beta-HSD1 expressed in CHO cells assessed as conversion of cortisone to cortisol by ELISA. The class given is cell-based. (In an ELISA, binding on a coated surface is turned into a signal by an enzyme label.)
The target of series [2] is T1, 11-beta-hydroxysteroid dehydrogenase 1. Kind of series: Inhibition of human recombinant 11beta-HSD1 expressed in Escherichia coli using [3H]cortisone by scintillation proximity assay. (SPA uses beads or plates that emit light when radiolabelled molecules are held near them.)
Series [3] has as its target T2, Nuclear receptor subfamily 1 group I member 2 (Homo sapiens, UniProt O75469).
T2 sequence (O75469 whole entry): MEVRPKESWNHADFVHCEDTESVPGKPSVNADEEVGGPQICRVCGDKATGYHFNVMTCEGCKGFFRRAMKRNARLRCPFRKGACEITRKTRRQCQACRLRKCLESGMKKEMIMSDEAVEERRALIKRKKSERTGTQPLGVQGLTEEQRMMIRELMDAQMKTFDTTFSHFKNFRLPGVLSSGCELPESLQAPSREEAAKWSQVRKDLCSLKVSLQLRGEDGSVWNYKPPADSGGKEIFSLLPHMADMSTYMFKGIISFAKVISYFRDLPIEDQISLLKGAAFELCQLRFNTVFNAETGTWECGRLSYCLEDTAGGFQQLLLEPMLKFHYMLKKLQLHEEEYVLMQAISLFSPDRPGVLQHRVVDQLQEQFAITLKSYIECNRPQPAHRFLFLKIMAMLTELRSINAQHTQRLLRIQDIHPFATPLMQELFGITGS
Kind of series: Transactivation of human PXR transfected in HEK cells at 20 uM by luciferase reporter gene assay relative to 12.5 uM rifampin. The following applies: hek293, 20 µM. The class given is cell-based. An outline of the steps: (§1)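 HEK cells transfected with human PXR fused to a firefly luciferase reporter. Luciferase activity is expressed as percent of the 12.5 µM rifampin response. Run in triplicate; SEM reported.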
In general terms: A reporter such as luciferase makes a cellular process visible.

Series [4] concerns the target T3, 11-beta-hydroxysteroid dehydrogenase type 2 (Homo sapiens, UniProt P80365).
T3 sequence (P80365 whole entry): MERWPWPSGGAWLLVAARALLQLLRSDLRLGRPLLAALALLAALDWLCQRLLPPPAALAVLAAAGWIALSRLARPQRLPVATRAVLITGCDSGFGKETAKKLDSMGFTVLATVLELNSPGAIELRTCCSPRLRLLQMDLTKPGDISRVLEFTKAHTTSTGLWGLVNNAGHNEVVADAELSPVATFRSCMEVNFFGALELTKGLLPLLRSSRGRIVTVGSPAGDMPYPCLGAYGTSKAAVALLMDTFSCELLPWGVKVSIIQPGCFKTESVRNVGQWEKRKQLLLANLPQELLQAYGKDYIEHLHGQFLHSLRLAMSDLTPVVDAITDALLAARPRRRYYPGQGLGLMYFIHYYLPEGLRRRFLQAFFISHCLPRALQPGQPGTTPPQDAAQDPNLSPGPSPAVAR
The series is described as follows: Inhibition of human 11beta-HSD2 expressed in CHO cells using [3H]cortisol by scintillation proximity assay. The class given is cell-based. An outline of the steps:
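Human 11β-HSD2 from CHO cells with [3H]cortisol 3 nM and NAD+ 300 µM, in 0.1 M sodium phosphate pH 7.6. 1 h at room temperature, then stopped with 18β-glycyrrhetinic acid. Anticortisol antibody and antimouse SPA beads added for 30 min; radiometric read-out.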

Series [5] deals with T4, PXR (nuclear receptor subfamily 1 group I member 2) (Homo sapiens, UniProt O75469).
T4 sequence (O75469 whole entry): T2 sequence (O75469 whole entry)
Kind of series: Transactivation of human PXR transfected in HEK cells at 2 uM by luciferase reporter gene assay relative to 12.5 uM rifampin. The class given is cell-based. The following applies: HEK293 cells transfected with human PXR, read-out: Activity. An outline of the steps:
as §1

The target in series [6] is T5, Cytochrome P450 3A4 (Homo sapiens, UniProt P08684). The series is described as follows: Induction of CYP3A4 activity in cryopreserved human hepatocytes from male DJV donars with no adverse medical history or substance or alcohol abuse at 20 uM relative to 20 uM rifampin.
Series [7] has as its system Hepatocyte. The series is described as follows: Induction of CYP3A4 in cryopreserved human hepatocytes from male DJV donars with no adverse medical history or substance or alcohol abuse assessed as mRNA expression at 20 uM relative to 20 uM rifampin. The class given is functional.
Series [8] concerns the target T5, Cytochrome P450 3A4. The series is described as follows: Induction of CYP3A4 activity in cryopreserved human hepatocytes from female NPV donars with history of tobacco and substance usage at 20 uM relative to 20 uM rifampin.
Series [9] relates to Hepatocyte. The series is described as follows: Induction of CYP3A4 in cryopreserved human hepatocytes from female NPV donars with history of tobacco and substance usage assessed as mRNA expression at 20 uM relative to 20 uM rifampin. The class given is functional.

T1 sequence (P28845 whole entry): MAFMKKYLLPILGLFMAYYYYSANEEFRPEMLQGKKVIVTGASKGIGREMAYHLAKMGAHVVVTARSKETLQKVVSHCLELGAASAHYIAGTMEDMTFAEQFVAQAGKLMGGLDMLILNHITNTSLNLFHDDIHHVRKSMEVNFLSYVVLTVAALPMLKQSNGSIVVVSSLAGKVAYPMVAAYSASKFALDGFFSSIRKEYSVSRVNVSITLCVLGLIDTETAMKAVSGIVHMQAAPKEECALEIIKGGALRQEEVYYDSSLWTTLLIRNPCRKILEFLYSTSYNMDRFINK
T5 sequence (P08684 whole entry): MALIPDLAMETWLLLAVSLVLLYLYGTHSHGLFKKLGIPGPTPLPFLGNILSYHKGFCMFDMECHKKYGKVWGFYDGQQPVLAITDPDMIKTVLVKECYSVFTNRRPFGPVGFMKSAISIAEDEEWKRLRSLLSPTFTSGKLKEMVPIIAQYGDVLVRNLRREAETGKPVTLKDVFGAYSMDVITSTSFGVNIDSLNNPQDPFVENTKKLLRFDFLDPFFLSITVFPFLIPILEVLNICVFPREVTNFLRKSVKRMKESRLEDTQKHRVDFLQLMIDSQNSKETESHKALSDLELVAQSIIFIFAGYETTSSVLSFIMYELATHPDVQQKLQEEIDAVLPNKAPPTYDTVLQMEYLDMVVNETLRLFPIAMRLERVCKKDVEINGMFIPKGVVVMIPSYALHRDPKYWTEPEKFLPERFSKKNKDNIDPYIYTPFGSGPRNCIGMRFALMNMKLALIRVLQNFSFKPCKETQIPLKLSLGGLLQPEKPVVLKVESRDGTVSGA

With `C[C@H](NC1=NC(=O)C(C)(C2(O)CCC2)S1)c1ccc(F)cc1` (stereo not given in full), the IC50 in [1] was 32 nM; in [4] it was above 10000 nM. Also, in [2], the Ki was 49 nM. In [3], this compound registered an Activity of 26%.

For `C[C@H](NC1=NC(=O)C(C)(c2ccc(C(N)=O)cc2)S1)c1ccc(F)cc1` (stereo not given in full), in [5], the activity at 2 µM was found to be 0.8%. The Activity in series [3] is 9.3%.

In the case of `C[C@H](NC1=NC(=O)C(C)(C(C)(C)O)S1)c1ccccc1Cl` (stereo not given in full), the IC50 in series [1] was 18 nM; in [4], above 10000 nM. Moreover, the Ki in series [2] turned out to be 26 nM. Also, the Activity in [3] worked out at 63%.

Consider `C[C@H](NC1=NC(=O)C(C)(C(C)(C)O)S1)c1ccc(F)cc1` (stereo not given in full), for which the IC50 is 51 nM in [1] and above 10000 nM in [4]. The Ki in series [2] was found to be 65 nM. The same compound displayed an Activity in series [3] of 10%.

With `CC(C(=O)N[C@H]1C2CC3CC1C[C@](O)(C3)C2)N1CCN(c2ccc(C(F)(F)F)cn2)CC1` (stereo not given in full), the IC50 in series [1] was 5 nM.

Regarding `O=C(Nc1cccc(C(=O)N2CCC[C@@H]3CCCC[C@H]32)c1)c1ccccc1`, the IC50 in series [1] turned out to be 14 nM.

With `C[C@H](NC1=NC(=O)C(C)(C2(O)CCCC2)S1)c1ccc(F)cc1` (stereo not given in full), the figures for the IC50 in series [1] and in series [4] were 11 nM and above 10000 nM, respectively. Further, the Ki in [2] is 25 nM. Moreover, the Activity in series [3] turned out to be 61%.

On to `C[C@H](NC1=NC(=O)C(C)(c2ccc(C3(C(N)=O)CC3)cc2)S1)c1ccc(F)cc1` (stereo not given in full), for which the activity at 2 µM in series [5] is 6.7%. In addition, the Activity in [3] came out at 97%.

As to `C[C@H](NC1=NC(=O)C(C)(C(C)(C)O)S1)c1ccccc1` (stereo not given in full), in series [3], the Activity was 68%.

For the compound `C[C@H](NC1=NC(=O)C(C)(c2ccc(F)cc2)S1)c1ccc(F)cc1` (stereo not given in full), the activity at 2 µM in series [5] worked out at 64%. Besides, in series [3], the Activity is reported as 65%.

Take `C[C@H](NC1=NC(=O)C(C)(C(C)(C)O)S1)c1ccccc1F` (stereo not given in full): the IC50 in [1] was 70 nM; in series [4], above 10000 nM. In series [2], the Ki was determined as 34 nM. This compound also showed an Activity in series [3] of 19%.

Turning to `C[C@H](NC1=NC(=O)C(C)(CC(C)(C)O)S1)c1ccc(F)cc1` (stereo not given in full), the Activity in [3] stood at 28%.

As to `C[C@H](NC1=NC(=O)[C@@](C)(C(C)(C)O)S1)c1ccc(F)cc1`, the IC50 in series [1] stood at 300 nM. Also, the Ki in series [2] was 210 nM.

Regarding `C[C@H](NC1=NC(=O)C(C)(c2ccc(CO)cc2)S1)c1ccc(F)cc1` (stereo not given in full), the activity at 2 µM in series [5] was 2.3%. Moreover, the Activity in series [3] is reported as 25%.

For `C[C@H](NC1=NC(=O)C(C)(C(C)(C)O)S1)c1ccccc1C(F)(F)F` (stereo not given in full), the IC50 in series [1] was 43 nM; in series [4], above 10000 nM. Besides, in series [2], the Ki was 25 nM. The same compound had an Activity in series [3] of 43%.

Turning to `C[C@H](NC1=NC(=O)C(C)(c2ccc(C(=O)N3CCCC3)cc2)S1)c1ccc(F)cc1` (stereo not given in full), the activity at 2 µM in [5] came to 4.1%. In series [3], this compound gave an Activity of 35%.

Take `C[C@H](NC1=NC(=O)[C@@](C)(C(F)(F)F)S1)c1ccccc1F`: the Activity came to 64% in [6]; 110% in series [7]; 56% in series [8]; 67% in series [9]; 45% in series [3].

The term IC50 denotes the concentration that inhibits the measured activity by half. The term Ki denotes the dissociation constant of the complex between target and ligand, obtained from inhibition or displacement.

These data come from ChEMBL document CHEMBL1151735, “Further studies with the 2-amino-1,3-thiazol-4(5H)-one class of 11beta-hydroxysteroid dehydrogenase type 1 inhibitors: reducing pregnane X receptor activity and exploring activity in a monkey pharmacodynamic model” (J Med Chem, 2008).
